In ChEMBL document CHEMBL1155814, “Structure-activity correlations for beta-phenethylamines at human trace amine receptor 1” (Bioorg Med Chem, 2008) one finds Emax, EC50 and Activity data, which are given here for 69 compounds.

Format in all cases: functional, cell-based
In assay [1] the target is T1, Trace amine-associated receptor 1 (Homo sapiens) (UniProt Q96RJ0).
T1 sequence (whole entry): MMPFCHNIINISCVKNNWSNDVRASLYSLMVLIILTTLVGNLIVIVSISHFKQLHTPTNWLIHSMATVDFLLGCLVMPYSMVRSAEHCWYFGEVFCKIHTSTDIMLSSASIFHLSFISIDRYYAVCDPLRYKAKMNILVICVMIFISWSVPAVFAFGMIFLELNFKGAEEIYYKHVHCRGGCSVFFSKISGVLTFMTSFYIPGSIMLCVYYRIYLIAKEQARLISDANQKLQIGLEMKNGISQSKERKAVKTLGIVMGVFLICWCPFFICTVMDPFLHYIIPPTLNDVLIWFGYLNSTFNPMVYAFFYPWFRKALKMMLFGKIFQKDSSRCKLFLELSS
Briefly: Agonist activity at human trace amine associated receptor 1 expressed in RD-HGA16 CHO-K1 cells coexpressed with Galpha16 protein assessed as internal calcium mobilization by calcium 3 assay relative to 2-phenylethanamine. The essentials: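 Unmodified human TAAR1 stably expressed in CHO cells carrying Galpha16 (RD-HGA16). Cells seeded at 30,000/well in HAM's F-12 with 10% FBS, 400 ug/mL hygromycin and 400 µg/mL geneticin, overnight at 37 °C, 5% CO2. Loaded 1 h at 37 °C with Calcium 3 dye at 1/3 kit strength. Fluorescence read from the bottom at 485/525 nm, 515 cutoff. Basal signal recorded 13 sec before compound addition. Compounds tested at 7–8 concentrations in duplicate. A six-point β-PEA curve was run on each plate.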
In general terms: Calcium assays in cells follow changes in intracellular calcium, usually with a dye or a luminescent sensor.

In assay [2] the target is T2, Trace amine-associated receptor 1 (Homo sapiens, UniProt Q96RJ0).
T2 sequence (Q96RJ0 whole entry): T1 sequence (whole entry)
Description: (§1) Agonist activity at human trace amine associated receptor 1 expressed in RD-HGA16 CHO-K1 cells coexpressed with Galpha16 protein assessed as internal calcium mobilization by calcium 3 assay. Summed up: (§2)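 Unmodified human TAAR1 stably expressed in CHO cells carrying Galpha16 (RD-HGA16). Cells seeded at 30,000/well in HAM's F-12 with 10% FBS, 400 ug/mL hygromycin and 400 µg/mL geneticin, overnight at 37 °C, 5% CO2. Loaded 1 h at 37 °C with Calcium 3 dye at 1/3 kit strength. Basal signal recorded 13 sec before compound addition. Compounds tested at 7–8 concentrations in duplicate. A six-point β-PEA curve was run on each plate.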

The target in assay [3] is T2, Trace amine-associated receptor 1. Briefly: Agonist activity at human trace amine associated receptor 1 expressed in AV12-664 cells coexpressed with rat GalphaS protein assessed as cAMP accumulation. (In general: Changes in cAMP serve as a functional read-out for many G protein-coupled receptors.)
Assay [4] has as its target T1, Trace amine-associated receptor 1 (Homo sapiens). Description: Agonist activity at human trace amine associated receptor 1 expressed in AV12-664 cells coexpressed with rat […] protein assessed as cAMP accumulation relative to 2-phenylethanamine.
The target is the same in assay [5]. Described as §1. The essentials: as §2

Usually Emax stands for the greatest response seen or fitted, relative to the assay's reference. A word on the EC50: it is the concentration giving half of the maximal effect.

SMILES strings stand for the structures. Activity calls are given as the source filed them.

`NCCc1cccc(Cl)c1Cl`: in assay [1], the Emax came out at 84%. Also, in assay [2], the EC50 turned out to be 1.16 µM.

For the compound `CC(C)C(CN)c1ccccc1` (stereo unspecified), the Emax in assay [1] was 46%. Moreover, the EC50 in assay [2] worked out at 9.95 µM. On to `COc1cc(CCN)c(OC)cc1C`, for which the Emax in assay [1] amounted to 36%. Also, in assay [2], the EC50 came to 6.48 µM. Consider `CNCCc1ccccc1Br`, for which the Emax in assay [1] is 93%. Besides, the 50% effective concentration (EC50) in assay [2] was 0.205 µM. Take `CC(C)(C)c1ccc(CCN)cc1`: in assay [2], the EC50 was 5110 µM. `COc1ccc(CCN)cc1`: in assay [1], the Emax amounted to 106%. In assay [2], the EC50 came to 5.98 µM. On to `CNCCc1ccccc1`, for which the EC50 in assay [3] was determined as 0.25 µM; in assay [2], 0.387 µM. Moreover, the Emax in assay [1] is 69%; in assay [4] it was 93.4%. On to `NCCc1cccc(C(F)(F)F)c1`, for which the Emax in assay [1] was 69%. Further, the EC50 in assay [2] turned out to be 3.95 µM. Taken in the same sequence, the figures for `CNCCc1ccccc1Cl` were 70% and 0.16 µM. In the same order, the values of `NCCc1c(F)cc(O)cc1F` are 103% and 0.767 µM. Regarding `CN(C)CCc1ccccc1Br`, the Emax in assay [1] came out at 78%. Besides, the EC50 in assay [2] was 3.46 µM.

Take `COc1ccc(OC)c(CCN)c1`: the Emax in assay [1] turned out to be 69%. Further, the concentration giving a half-maximal response (EC50) in assay [2] is 2.01 µM. Turning to `NCC(c1ccccc1)c1ccccc1`, the Emax in assay [1] was 70%. The EC50 in assay [2] was 3.4 µM. In the same order, the values of `NCCc1ccccc1F` are 91% and 0.065 µM. On to `COc1cc(F)c(CCN)c(F)c1`, for which, in assay [1], the Emax came out at 90%. The EC50 in assay [2] came out at 1.4 µM. Take `Cc1ccccc1CCN`: in assay [1], the Emax is 97%. The EC50 in assay [2] amounted to 0.355 µM. As for `NCCc1c(F)cccc1Cl`, in assay [1], the Emax worked out at 94%. Also, the EC50 in assay [2] worked out at 0.312 µM.

On to `NCCc1ccc(Cl)cc1`, for which the Emax in assay [1] is 104%. In addition, the EC50 in assay [2] was found to be 2.86 µM. As to `NCCc1c(Cl)cccc1Cl`, the Emax in assay [1] was 94%. For the same compound, the EC50 in assay [2] is 0.051 µM. Taken in the same sequence, the figures for `COc1ccccc1CCN` were 95% and 0.144 µM.

With `CN(C)CCc1cccc(F)c1`, in assay [1], the Emax was 78%. For the same compound, the EC50 in assay [2] amounted to 4.32 µM. As to `NCCc1ccccc1I`, the Emax in assay [1] is 109%. Besides, the EC50 in assay [2] was found to be 0.103 µM. Taken in the same sequence, the figures for `NCCc1cccc(F)c1` were 93% and 0.15 µM. Consider `CN(C)CCc1ccccc1Cl`, for which the Emax in assay [1] amounted to 79%. Moreover, the EC50 in assay [2] stood at 0.687 µM. With `NCCc1ccc(Cl)c(Cl)c1`, in assay [1], the Emax is 78%. In addition, the EC50 in assay [2] was 3.43 µM. Consider `NCCc1ccccc1Br`, for which the Emax in assay [1] came out at 89%. For the same compound, the EC50 in assay [2] was 0.057 µM. Turning to `CCc1cc(OC)c(CCN)cc1OC`, in assay [1], the Emax turned out to be 32%. Further, the EC50 in assay [2] was 6.41 µM. Turning to `NCC1(c2ccccc2)CC1`, in assay [1], the Emax was found to be 79%. In assay [2], the EC50 was 5.05 µM. As to `Cc1ccc(CCN)cc1`, the Emax in assay [1] amounted to 96%. Also, the EC50 in assay [2] is 4.38 µM. Take `CN(C)CCc1ccc(Br)cc1`: the Emax in assay [1] came to 40%. Further, in assay [2], the EC50 was determined as 24.4 µM. For `NCCc1ccc2c(c1)OCO2`, the Emax in assay [1] turned out to be 63%. Moreover, the EC50 in assay [2] was 5.03 µM.

Take `C[C@@H](CN)c1ccccc1`: the Emax in assay [1] turned out to be 97%. In addition, the EC50 in assay [2] was found to be 0.361 µM. As to `CNCCc1ccc(Cl)cc1`, the Emax in assay [1] came out at 67%. In assay [2], the EC50 amounted to 7.43 µM. `N[C@@H]1C[C@H]1c1ccccc1` (relative stereo): in assay [1], the Emax was 72%. The EC50 in assay [2] came to 1.51 µM.

Take `CN(C)CCc1cccc(Br)c1`: the Emax in assay [1] was found to be 88%. Moreover, in assay [2], the EC50 turned out to be 8.3 µM. Take `NCCc1ccc(Br)cc1`: in assay [1], the Emax came to 98%. Also, the EC50 in assay [2] turned out to be 1.54 µM. Consider `C[C@H](N)Cc1ccccc1`, for which the Emax in assay [1] turned out to be 74%. Consider `NCCc1ccccc1O`, for which, in assay [1], the Emax stood at 90%. Also, in assay [2], the EC50 is 0.614 µM. In the same order, the values of `NCCc1ccc(C(F)(F)F)cc1` are 78% and 11.6 µM.

As for `COc1cc(CCN)c(OC)cc1Br`, the Emax in assay [1] is 22%. The EC50 in assay [2] worked out at 7.19 µM. For the compound `CN(C)CCc1ccc(F)cc1`, the Emax in assay [1] was found to be 71%. For the same compound, the EC50 in assay [2] worked out at 19.1 µM. For the compound `CNCCc1ccccc1F`, the Emax in assay [1] came out at 75%. In addition, the EC50 in assay [2] turned out to be 0.117 µM. `CN(C)CCc1ccccc1`: the figures for the EC50 in assay [3] and in assay [2] were 1.49 µM and 100 µM, respectively. Also, in assay [4], the Emax was 97.1%.

Consider `CNCCc1ccc(Br)cc1`, for which, in assay [1], the maximum response (Emax) worked out at 60%. In addition, the EC50 in assay [2] turned out to be 6.54 µM.

`Cc1ccc(C)c(CCN)c1`: the Emax in assay [1] was 84%. The EC50 in assay [2] amounted to 0.377 µM. Taken in the same sequence, the figures for `NCCc1cccc(O)c1` were 78% and 1.74 µM. For `CNCCc1cccc(Br)c1`, the Emax in assay [1] worked out at 71%. In addition, the EC50 in assay [2] worked out at 1.07 µM. Consider `CC(C)(N)Cc1ccccc1` [PHENTERMINE], for which, in assay [1], the Emax was 68%. In addition, the EC50 in assay [2] was found to be 5.47 µM.

In the case of `NCCc1ccc([N+](=O)[O-])cc1`, the EC50 in assay [2] was found to be 167 µM. `C[C@H](CN)c1ccccc1`: the Emax in assay [1] turned out to be 104%. Also, the EC50 in assay [2] stood at 0.129 µM. On to `NCCc1ccccc1` [PHENETHYLAMINE], for which the Emax in assay [1] stood at 100%. Besides, the EC50 in assay [2] worked out at 0.129 µM. Consider `Cc1cccc(CCN)c1`, for which the Emax in assay [1] is 93%. Moreover, the EC50 in assay [2] came to 0.638 µM.

As to `C[C@@H](N)Cc1ccccc1`, the Emax in assay [1] was 64%. As to `CN(C)CCc1ccccc1F`, in assay [1], the Emax is 75%. Further, the EC50 in assay [2] came to 1.29 µM.

For the compound `CN(C)CCc1ccc(Cl)cc1`, in assay [1], the Emax was determined as 43%. The EC50 in assay [2] came to 630 µM. In the case of `NCCc1ccc(F)cc1`, the Emax in assay [1] stood at 81%. For the same compound, in assay [2], the EC50 is 0.74 µM. For `NCCc1cccc(Br)c1`, in assay [1], the Emax is 75%. For the same compound, in assay [2], the EC50 came out at 0.398 µM. Take `CNCCc1cccc(F)c1`: in assay [1], the Emax is 88%. Besides, the EC50 in assay [2] was determined as 0.53 µM. Taken in the same sequence, the figures for `COc1cccc(CCN)c1` were 73% and 1.44 µM. Taken in the same sequence, the figures for `NCCc1ccc(O)cc1` [TYRAMINE] were 91% and 0.731 µM. Turning to `NCCc1ccccc1Cl`, the maximum response (Emax) in assay [1] stood at 72%. Further, the EC50 in assay [2] stood at 0.077 µM.

With `NCCc1cccc(Cl)c1`, the Emax in assay [1] stood at 105%. Further, in assay [2], the EC50 was 0.189 µM.

Regarding `COc1cc(CCN)c(OC)cc1Cl`, the Emax in assay [1] came to 30%. Besides, the EC50 in assay [2] is 3.75 µM. `CN(C)CCc1cccc(Cl)c1`: the Emax in assay [1] turned out to be 62%. Further, the EC50 in assay [2] worked out at 5.98 µM. Taken in the same sequence, the figures for `CNCCc1ccc(F)cc1` were 63% and 1.04 µM. As to `CCc1ccc(CCN)cc1`, the Emax in assay [1] amounted to 86%. Further, in assay [2], the EC50 turned out to be 9.1 µM. For the compound `COc1cc(OC)c(OC)cc1CCN`, in assay [5], the outcome was inactive. On to `CNCCc1cccc(Cl)c1`, for which, in assay [1], the Emax is 77%. Besides, the EC50 in assay [2] was 0.501 µM.

For `CC(C)(CN)c1ccccc1`, the Emax in assay [1] came to 70%. Moreover, the concentration giving a half-maximal response (EC50) in assay [2] stood at 7.88 µM.
